Reference: the array DNA melting data of Ke et al. (doi:10.1101/2024.01.08.574731)

What was measured:
[1] = folding enthalpy; higher = less favourable; fluorescence melt of hairpins on a sequencing array, two-state fit; settings: sodium 0.088 M
Summary of the method: (§1)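 Folding enthalpy and melting temperature come from bootstrapped two-state fits to Cy3 fluorescence of library hairpins carrying annealed Cy3 and quencher oligos on a sequenced MiSeq flow cell. Imaging was done in 50 mM Na-HEPES pH 8.0, 25 mM NaCl, stepping by 2.5 °C up to 60 °C, and signals were normalised to pre-quench Cy3 and to control constructs. Results of four replicates were combined by inverse variance, and fitted temperatures were raised by 9.35 °C to match UV melts.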

[2] = melting temperature; fluorescence melt of hairpins on a sequencing array, two-state fit, raised by 9.35 °C to match UV melts; settings: sodium 0.088 M
Summary of the method: as §1

GCGGATGGAAACGTCTGC ((.((.(....).)).))
folding enthalpy [1]: -28.1 kcal/mol | Tm [2]: 44.3 °C

GGTGGCGAAAGCCAGACC ((((((....)))..)))
folding enthalpy [1]: -12.6 kcal/mol | Tm [2]: 46.9 °C

GATCTATCTTAGATC ((((((...))))))
folding enthalpy [1]: -24.6 kcal/mol | Tm [2]: 41.4 °C

GATCGCCTTCGCGATC ((((((....))))))
folding enthalpy [1]: -41 kcal/mol | Tm [2]: 68.4 °C

GCTGACGAAAGTCAAGC ((((((....))).)))
folding enthalpy [1]: -28.8 kcal/mol | Tm [2]: 56.3 °C

GCGTTCGAAAGAAAACGC ((((((....)))..)))
folding enthalpy [1]: -27.3 kcal/mol | Tm [2]: 49 °C

GCATGACGAAAGTCTTGC (((.(((....))).)))
folding enthalpy [1]: -38.3 kcal/mol | Tm [2]: 57.5 °C

GGGCTCGAAAGAGCACCC ((((((....)))..)))
folding enthalpy [1]: -12.2 kcal/mol | Tm [2]: 58.1 °C

GATCCATCAATGGATC ((((((....))))))
folding enthalpy [1]: -44 kcal/mol | Tm [2]: 52.3 °C

GCGGATCGAAAGATTCGC (((.(((....))).)))
folding enthalpy [1]: -45.9 kcal/mol | Tm [2]: 60.8 °C

GCCACTGGAAACAGTAGC ((.((((....)))).))
folding enthalpy [1]: -27.7 kcal/mol | Tm [2]: 40.5 °C

GAACACGGAAACGCGTTC ((((.((....)).))))
folding enthalpy [1]: -35.8 kcal/mol | Tm [2]: 48.1 °C

GGTCTTCGAAAGAATACC (((.(((....))).)))
folding enthalpy [1]: -32.9 kcal/mol | Tm [2]: 39.1 °C

GATGTAGGAAACTATATC (((.(((....))).)))
folding enthalpy [1]: -28.5 kcal/mol | Tm [2]: 33.1 °C

GTCTGCGAAAGCAACGAC ((((((....)))..)))
folding enthalpy [1]: -13.1 kcal/mol | Tm [2]: 44.9 °C

CGTCCGGAAACGGATACG ((((((....)))..)))
folding enthalpy [1]: -18.1 kcal/mol | Tm [2]: 40 °C

GCCTTCGAAAGAAAGGGC ((((((....)))..)))
folding enthalpy [1]: -29.4 kcal/mol | Tm [2]: 43.1 °C

GTTTCCGAAAGGATAAAC ((((((....)))..)))
folding enthalpy [1]: -15.8 kcal/mol | Tm [2]: 29.7 °C

GATGAAGGAAACCTCATC (((((.(....).)))))
folding enthalpy [1]: -24.7 kcal/mol | Tm [2]: 36.1 °C

GATCGATACCTCGATC ((((((....))))))
folding enthalpy [1]: -35.1 kcal/mol | Tm [2]: 53.1 °C

GTGATCCCGAAAGGGCAC (((..(((....))))))
folding enthalpy [1]: -14.4 kcal/mol | Tm [2]: 39.9 °C

GCGAAGCGAAAGCAACGC (((..((....))..)))
folding enthalpy [1]: -11 kcal/mol | Tm [2]: 48.4 °C

GATCTGGCTACAGATC ((((((....))))))
folding enthalpy [1]: -42 kcal/mol | Tm [2]: 59.4 °C

GTTCGGCGAAAGCCTAAC (((.(((....))).)))
folding enthalpy [1]: -19.2 kcal/mol | Tm [2]: 43 °C

GGCCTGGGAAACCAGGTC (.(((((....))))).)
folding enthalpy [1]: -33 kcal/mol | Tm [2]: 58.5 °C

GACTGCGAAAGCACAGTC ((((((....)))..)))
folding enthalpy [1]: -13.2 kcal/mol | Tm [2]: 44.5 °C

GTGATTGGAAACAACCAC (((.(((....))).)))
folding enthalpy [1]: -31.3 kcal/mol | Tm [2]: 37.5 °C

GATCACGCGTGTGATC ((((((....))))))
folding enthalpy [1]: -38.7 kcal/mol | Tm [2]: 56.5 °C

GGTAAAGCGAAAGCTACC (((..(((....))))))
folding enthalpy [1]: -19 kcal/mol | Tm [2]: 44.8 °C

GATCACCAATGTGATC ((((((....))))))
folding enthalpy [1]: -35.3 kcal/mol | Tm [2]: 54.1 °C

GTACGCGAAAGCGGTAC ((((((....))).)))
folding enthalpy [1]: -16.6 kcal/mol | Tm [2]: 56.5 °C

GCCGCTGCGAAAGCAGGC (((..(((....))))))
folding enthalpy [1]: -9.88 kcal/mol | Tm [2]: 65.1 °C

GCGACACTCGC ((((...))))
folding enthalpy [1]: -18.2 kcal/mol | Tm [2]: 53.1 °C

TCGGAGAAATCCGA (((((....)))))
folding enthalpy [1]: -16.8 kcal/mol | Tm [2]: 47.3 °C

GATCTTGTCAAGATC ((((((...))))))
folding enthalpy [1]: -34.2 kcal/mol | Tm [2]: 47.4 °C

GCGAGGCGAAAGCCAGGC ((..(((....)))..))
folding enthalpy [1]: -13.1 kcal/mol | Tm [2]: 56.4 °C

GATCCCTGGGGGATC ((((((...))))))
folding enthalpy [1]: -40.5 kcal/mol | Tm [2]: 62.2 °C

GACCCCGAAAGGGCGTC ((((((....))).)))
folding enthalpy [1]: -36.6 kcal/mol | Tm [2]: 56.7 °C

GATGTGCGAAAGCAAATC (((.(((....))).)))
folding enthalpy [1]: -23.3 kcal/mol | Tm [2]: 46.6 °C

GGGCTAGGAAACTGGCCC ((((.((....)).))))
folding enthalpy [1]: -41.4 kcal/mol | Tm [2]: 58.2 °C

GACACGGGAAACCGCATC ((..(((....)))..))
folding enthalpy [1]: -11.1 kcal/mol | Tm [2]: 20.4 °C

GATCGCTATGGCGATC ((((((....))))))
folding enthalpy [1]: -30.2 kcal/mol | Tm [2]: 69.1 °C

GCGTTCAAACGC ((((....))))
folding enthalpy [1]: -24.5 kcal/mol | Tm [2]: 53.1 °C

GCACAAACGAAAGTTTGC (((..(((....))))))
folding enthalpy [1]: -11.2 kcal/mol | Tm [2]: 39.7 °C

CGAAGCCGGAAACGGTCG (((..(((....))))))
folding enthalpy [1]: -12.6 kcal/mol | Tm [2]: 37.8 °C

GATCATCCGTATGATC ((((((....))))))
folding enthalpy [1]: -38.9 kcal/mol | Tm [2]: 47.8 °C

GATCCTGCTAGGATC ((((((...))))))
folding enthalpy [1]: -34 kcal/mol | Tm [2]: 54.8 °C

GATTCCGAAAGGAAGATC ((((((....)))..)))
folding enthalpy [1]: -22.3 kcal/mol | Tm [2]: 45.4 °C

GCAGACGGAAACGTCCAC (..((((....))))..)
folding enthalpy [1]: -9.46 kcal/mol | Tm [2]: 32.1 °C

CGGCTCGGAAACGACCG (((.(((....))))))
folding enthalpy [1]: -31.8 kcal/mol | Tm [2]: 50.9 °C

GCCAGCGCGAAAGCGGGC (((..(((....))))))
folding enthalpy [1]: -16.1 kcal/mol | Tm [2]: 61.2 °C

GATCTAGGTGTAGATC ((((((....))))))
folding enthalpy [1]: -31 kcal/mol | Tm [2]: 42.9 °C

GACCAAGGAAACCTGGTC (((((.(....).)))))
folding enthalpy [1]: -33.4 kcal/mol | Tm [2]: 47.2 °C

GATCACGGGCGTGATC ((((((....))))))
folding enthalpy [1]: -40.4 kcal/mol | Tm [2]: 57.8 °C

GTTACCCGAAAGGGAAAC (((.(((....))).)))
folding enthalpy [1]: -21.6 kcal/mol | Tm [2]: 48.6 °C

GCGGACTCCCGC ((((....))))
folding enthalpy [1]: -32.8 kcal/mol | Tm [2]: 53.1 °C

GTGAATGGAAACGTTCAC (((((.(....).)))))
folding enthalpy [1]: -39.7 kcal/mol | Tm [2]: 47.1 °C

GCCGTTGGAAACAGCGGC ((((.((....)).))))
folding enthalpy [1]: -39.8 kcal/mol | Tm [2]: 60.3 °C

GGAACCGAAAGGTGGTCC ((((((....)))..)))
folding enthalpy [1]: -14.7 kcal/mol | Tm [2]: 35.4 °C

GATCGATGAGTCGATC ((((((....))))))
folding enthalpy [1]: -41.6 kcal/mol | Tm [2]: 55.5 °C

GCTTGGGAAACCAAGC ((((((....))))))
folding enthalpy [1]: -35.7 kcal/mol | Tm [2]: 62.7 °C

GCCGAAGGAAACTTCAGC ((.((((....)))).))
folding enthalpy [1]: -11.7 kcal/mol | Tm [2]: 32.9 °C

GTCCGAGGAAACTCAGAC (((.(((....))).)))
folding enthalpy [1]: -21.4 kcal/mol | Tm [2]: 35.9 °C

GATCGGTATACCGATC ((((((....))))))
folding enthalpy [1]: -36.7 kcal/mol | Tm [2]: 64.3 °C

GACGTGGGAAACCACATC ((.((((....)))).))
folding enthalpy [1]: -17.4 kcal/mol | Tm [2]: 34.5 °C

GCAGAGGGAAACCTCTGC (((((((....)))))))
folding enthalpy [1]: -46.2 kcal/mol | Tm [2]: 67.9 °C

GATCGACGATTCGATC ((((((....))))))
folding enthalpy [1]: -37.1 kcal/mol | Tm [2]: 49.4 °C

GCGAACGAAAGTTGCGC ((((((....))).)))
folding enthalpy [1]: -36.9 kcal/mol | Tm [2]: 53.9 °C

GTGGACTCGAAAGAGCAC (((..(((....))))))
folding enthalpy [1]: -21.4 kcal/mol | Tm [2]: 39.7 °C

GCGTAAGACGC ((((...))))
folding enthalpy [1]: -21.3 kcal/mol | Tm [2]: 53 °C
